Assay results reported in ChEMBL document CHEMBL1944512, “Discovery of a novel chemotype of potent human ENaC blockers using a bioisostere approach. Part 1: quaternary amines” (Bioorg Med Chem Lett, 2012).

Key:
[1] = Inhibition of human ENaC in HBE cells by short-circuit current technique; format: cell-based
[2] = Thermodynamic solubility of the compound at pH 1 after 24 hrs of post-equilibriation by shake-flask method; format: physicochemical; details: buffer, read-out: Therm_solubility
[3] = Thermodynamic solubility of the compound at pH 9 after 24 hrs of post-equilibriation by shake-flask method; format: physicochemical; details: buffer, read-out: Therm_solubility
[4] = Thermodynamic solubility of the compound at pH 4 after 24 hrs of post-equilibriation by shake-flask method; format: physicochemical; details: buffer, read-out: Therm_solubility
[5] = Thermodynamic solubility of the compound at pH 6.8 after 24 hrs of post-equilibriation by shake-flask method; format: physicochemical; details: buffer, read-out: Therm_solubility
Homo sapiens = species: Homo sapiens; experiment: Ratio of amiloride IC50 to compound IC50 for human ENaC
[6] = Inhibition of guinea pig ENaCbeta1/gamma1 expressed in FRT cells by short-circuit current technique; format: cell-based; details: Cavia porcellus
In short: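 Fischer rat thyroid cells transiently infected with guinea-pig ENaC were used to measure channel blockade, and the value is reported as an IC50.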

[7] = Permeability from apical to basal side of human Caco2 cells; format: ADME, cell-based; details: Caco-2, read-out: permeability
Cavia porcellus = experiment: Blockade of tracheal potential difference in it dosed Dunkin Hartley guinea pig at 1hr; format: functional; details: Trachea
[8] = Permeability from basal to apical side of human Caco2 cells; format: ADME, cell-based; details: Caco-2, read-out: permeability
[9] = biological target: T1, Voltage-gated inwardly rectifying potassium channel KCNH2 (Homo sapiens, UniProt Q12809); experiment: Binding affinity to human ERG channel
T1 sequence (Q12809 whole entry): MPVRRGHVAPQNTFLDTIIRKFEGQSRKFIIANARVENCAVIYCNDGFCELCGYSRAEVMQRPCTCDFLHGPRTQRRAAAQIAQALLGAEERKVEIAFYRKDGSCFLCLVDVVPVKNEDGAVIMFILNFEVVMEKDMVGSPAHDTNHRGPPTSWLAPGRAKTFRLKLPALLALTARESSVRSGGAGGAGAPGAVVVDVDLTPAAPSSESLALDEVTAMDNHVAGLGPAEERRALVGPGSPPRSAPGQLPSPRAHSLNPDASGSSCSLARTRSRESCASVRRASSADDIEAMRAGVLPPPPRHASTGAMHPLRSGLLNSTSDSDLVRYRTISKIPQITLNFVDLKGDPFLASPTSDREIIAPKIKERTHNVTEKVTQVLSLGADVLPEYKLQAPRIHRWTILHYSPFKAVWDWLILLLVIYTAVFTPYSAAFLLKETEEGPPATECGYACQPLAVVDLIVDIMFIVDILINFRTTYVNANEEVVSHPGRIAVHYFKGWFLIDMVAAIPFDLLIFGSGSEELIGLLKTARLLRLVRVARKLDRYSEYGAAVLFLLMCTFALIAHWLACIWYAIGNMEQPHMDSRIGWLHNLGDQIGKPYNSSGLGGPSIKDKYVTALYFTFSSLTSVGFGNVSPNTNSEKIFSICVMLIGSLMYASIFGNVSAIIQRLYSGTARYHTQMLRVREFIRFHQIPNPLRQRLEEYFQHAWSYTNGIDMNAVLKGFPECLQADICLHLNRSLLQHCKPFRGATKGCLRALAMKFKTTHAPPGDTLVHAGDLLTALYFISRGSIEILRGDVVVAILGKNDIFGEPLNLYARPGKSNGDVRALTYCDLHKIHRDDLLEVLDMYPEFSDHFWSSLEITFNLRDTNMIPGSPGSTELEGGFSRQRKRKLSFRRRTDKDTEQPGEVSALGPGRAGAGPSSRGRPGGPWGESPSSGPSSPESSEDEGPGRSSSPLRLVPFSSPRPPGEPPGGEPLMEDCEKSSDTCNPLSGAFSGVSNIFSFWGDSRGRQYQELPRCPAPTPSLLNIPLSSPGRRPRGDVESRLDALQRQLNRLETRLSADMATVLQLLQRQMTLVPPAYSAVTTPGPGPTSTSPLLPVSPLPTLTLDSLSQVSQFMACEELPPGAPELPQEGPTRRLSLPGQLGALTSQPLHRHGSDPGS

[10] = biological target: T1, Voltage-gated inwardly rectifying potassium channel KCNH2; experiment: Inhibition of human ERG channel by patch clamp assay
HBE = experiment: Inhibition of human ENaC in HBE cells at 30 uM by short-circuit current technique; format: cell-based

`CN(C)CCN(C)C(=O)c1nc(Cl)c(N)nc1N` gave an IC50 [1] of over 30000 nM.
`Cc1ccc(CCC(=O)NCCCC[N+](C)(C)CCNC(=O)c2nc(Cl)c(N)nc2N)cc1` showed an IC50 [1] of 590 nM.
`C[N+](C)(CCCCNC(=O)Cc1ccccc1)CCNC(=O)c1nc(Cl)c(N)nc1N` gave an IC50 [1] of 950 nM.
`C[N+](C)(CCCCNC(=O)Cc1ccc(Cl)cc1)CCNC(=O)c1nc(Cl)c(N)nc1N` showed an IC50 [1] of 720 nM.
Compound `COc1ccc(CCC[N+](C)(CCCc2ccc(OC)cc2)CCNC(=O)c2nc(Cl)c(N)nc2N)cc1.[Br-]` has a solubility thermodynamic at 24 h [2] of 600 µg/mL, a solubility thermodynamic at 24 h [3] of 1000 µg/mL and a solubility thermodynamic at 24 h [4] of 500 µg/mL. For the same compound, the solubility thermodynamic at 24 h [5] was 900 µg/mL, the Ratio IC50 (Homo sapiens) was 100 and the IC50 [1] was 13 nM.
With `Cc1ccc(C(=O)NCCCC[N+](C)(C)CCNC(=O)c2nc(Cl)c(N)nc2N)cc1` the IC50 [1] was 880 nM.
`C[N+](C)(CCCNC(=O)c1ccc(Cl)cc1)CCNC(=O)c1nc(Cl)c(N)nc1N` showed an IC50 [1] of 740 nM.
`Cc1ccc(CC(=O)NCCCC[N+](C)(C)CCNC(=O)c2nc(Cl)c(N)nc2N)cc1` gave an IC50 [1] of 750 nM.
Compound `COc1ccc(CCC[N+](CCCc2ccc(OC)cc2)(CCCc2ccc(OC)cc2)CCNC(=O)c2nc(Cl)c(N)nc2N)cc1` has an IC50 [1] of 37 nM.
`NCCNC(=O)c1nc(Cl)c(N)nc1N` gave an IC50 [1] of 3970 nM.
In the case of `CN(C)CCCNC(=O)c1nc(Cl)c(N)nc1N`, the IC50 [1] is reported as 17400 nM.
In the case of `C[N+](C)(CCNC(=O)c1nc(Cl)c(N)nc1N)CCNS(=O)(=O)c1ccc(Cl)cc1`, the IC50 [1] is reported as 1120 nM.
In the case of `C[N+](C)(CCCCNC(=O)CCc1ccc(OCc2ccccc2)cc1)CCNC(=O)c1nc(Cl)c(N)nc1N`, the IC50 [1] is reported as 80 nM.
`C[N+](C)(CCCCNC(=O)CCc1ccccc1)CCNC(=O)c1nc(Cl)c(N)nc1N` gave an IC50 [1] of 910 nM.
Work on `CN(C)CCNC(=O)c1nc(Cl)c(N)nc1N` yielded an IC50 [1] of 4780 nM.
`C[N+](C)(CCCCNC(=O)CCc1ccc(Cl)cc1)CCNC(=O)c1nc(Cl)c(N)nc1N` gave an IC50 [1] of 160 nM.
Work on `COc1ccc(CCC[N+](C)(C)CCNC(=O)c2nc(Cl)c(N)nc2N)cc1.[Br-]` yielded an IC50 [6] of 180 nM, a Papp A→B [7] of 0.93 ×10⁻⁶ cm/s and a solubility thermodynamic at 24 h [2] of 4800 µg/mL. It also gave a solubility thermodynamic at 24 h [3] of 4700 µg/mL, a solubility thermodynamic at 24 h [4] of 4900 µg/mL and a solubility thermodynamic at 24 h [5] of 5000 µg/mL. It also gave an ED50 (Cavia porcellus) of 0.044 mg/kg, a Papp B→A [8] of 1.67 ×10⁻⁶ cm/s and an IC50 [1] of 270 nM.
`N=C(N)NC(=O)c1nc(Cl)c(N)nc1N` [AMILORIDE] showed an IC50 [6] of 540 nM, an ED50 (Cavia porcellus) of 0.016 mg/kg and an IC50 [1] of 220 nM.
In the case of `C[N+](C)(CCCCNC(=O)Cc1ccc(OCc2ccccc2)cc1)CCNC(=O)c1nc(Cl)c(N)nc1N.[Br-]`, the IC50 [9] is reported as 330 nM, the Papp A→B [7] is reported as 3.33 ×10⁻⁶ cm/s and the IC50 [10] is reported as 10800 nM. For the same compound, the Papp B→A [8] was 2.55 ×10⁻⁶ cm/s and the IC50 [1] was 60 nM.
With `CN(C)CCCCNC(=O)c1nc(Cl)c(N)nc1N` the inhibition (HBE) was under 60%.
`C[N+](C)(CCNC(=O)c1ccc(Cl)cc1)CCNC(=O)c1nc(Cl)c(N)nc1N` showed an IC50 [1] of 1660 nM.
For `C[N+](C)(CCCCCNS(=O)(=O)c1ccc(Cl)cc1)CCNC(=O)c1nc(Cl)c(N)nc1N`, the IC50 [1] was 960 nM.
In the case of `C[N+](C)(C)CCNC(=O)c1nc(Cl)c(N)nc1N`, the IC50 [1] is reported as 5810 nM.
In the case of `C[N+](C)(CCCCNS(=O)(=O)c1ccc(Cl)cc1)CCNC(=O)c1nc(Cl)c(N)nc1N`, the IC50 [1] is reported as 250 nM.
Work on `CNCCNC(=O)c1nc(Cl)c(N)nc1N` yielded an IC50 [1] of 4570 nM.
Work on `C[N+](C)(CCCCNC(=O)c1ccc(Cl)cc1)CCNC(=O)c1nc(Cl)c(N)nc1N` yielded an IC50 [1] of 510 nM.
Compound `N/C(=N\C(=O)c1nc(Cl)c(N)nc1N)NCc1ccccc1` [BENZAMIL] has an IC50 [1] of 20 nM.
With `C[N+](C)(CCCCNC(=O)c1ccccc1)CCNC(=O)c1nc(Cl)c(N)nc1N` the IC50 [1] was 1230 nM.
Work on `C[N+](C)(CCCCCNC(=O)c1ccc(Cl)cc1)CCNC(=O)c1nc(Cl)c(N)nc1N` yielded an IC50 [1] of 750 nM.
`C[N+](C)(CCCNS(=O)(=O)c1ccc(Cl)cc1)CCNC(=O)c1nc(Cl)c(N)nc1N` gave an IC50 [1] of 290 nM.
